The results in this text go back to ChEMBL document CHEMBL1125123, “Antimalarial activity of new water-soluble dihydroartemisinin derivatives. 3. Aromatic amine analogues” (J Med Chem, 1990).

As usually defined, the IC50 is the midpoint of a concentration-inhibition curve. A low value points to inhibition by little substance.

Experiment [1] relates to Plasmodium falciparum. The experiment can be described thus: Antimalarial activity against Plasmodium falciparum D6 Africa in human malaria. The experiment is classed as functional, organism-based. The essentials: (§1)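 Compounds dissolved in DMSO and 70% ethanol, then diluted in RPMI 1640 with 10% human plasma and tested over 1.56–100 × 10⁻⁹ M. Parasites at 0.5% parasitemia and 1% hematocrit were exposed to compound for 24 h before ³H-hypoxanthine was added. Uptake was read by scintillation counting, and IC50 was derived by nonlinear regression of concentration-response data.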

The subject of experiment [2] is Plasmodium falciparum. Briefly: Antimalarial activity against Plasmodium falciparum W-2 Indochina in human malaria. The experiment is classed as functional, organism-based. The method, boiled down:
as §1

Values after ≈ are worked out from the molar mass of the structure shown.

For the compound `C[C@@H]1CC[C@H]2[C@](C)(Br)[C@@H](Nc3nccs3)O[C@@H]3O[C@@]4(C)CC[C@@H]1[C@]32OO4`, the IC50 was found to be 0.91 ng/mL (≈ 2.04 nM) in the experiment with Plasmodium falciparum [1] and 0.21 ng/mL (≈ 0.472 nM) in the experiment with Plasmodium falciparum [2].

In the case of `C[C@@H]1CC[C@H]2[C@](C)(Br)[C@@H](Nc3ccccn3)O[C@@H]3O[C@@]4(C)CC[C@@H]1[C@]32OO4`, the IC50 was 7.72 ng/mL (≈ 17.6 nM) in the experiment on Plasmodium falciparum [1] and 1.19 ng/mL (≈ 2.71 nM) in the experiment on Plasmodium falciparum [2].

Take `C[C@@H]1CC[C@H]2[C@](C)(Br)[C@@H](Nc3cccc(F)c3)O[C@@H]3O[C@@]4(C)CC[C@@H]1[C@]32OO4`: the IC50 in the experiment with Plasmodium falciparum [1] is 0.16 ng/mL (≈ 0.351 nM); in the experiment on Plasmodium falciparum [2] it was below 0.16 ng/mL.

`C[C@@H]1CC[C@H]2[C@](C)(Br)[C@@H](Nc3ncccn3)O[C@@H]3O[C@@]4(C)CC[C@@H]1[C@]32OO4`: the figures for the IC50 with Plasmodium falciparum [1] and in the experiment with Plasmodium falciparum [2] were 26 ng/mL (≈ 59 nM) and 5.56 ng/mL (≈ 12.6 nM), respectively.

As to `C[C@@H]1CC[C@H]2[C@](C)(Br)[C@@H](Nc3ccccc3)O[C@@H]3O[C@@]4(C)CC[C@@H]1[C@]32OO4`, the IC50 in the experiment with Plasmodium falciparum [1] turned out to be 3.42 ng/mL (≈ 7.8 nM); in the experiment on Plasmodium falciparum [2], 0.63 ng/mL (≈ 1.44 nM).

In turn, `C[C@@H]1CC[C@H]2[C@@H](C)C(=O)O[C@@H]3O[C@@]4(C)CC[C@@H]1[C@]32OO4` [ARTEMISININ] returned an IC50 in the experiment with Plasmodium falciparum [1] of 0.56 ng/mL (≈ 1.98 nM).
